ChEMBL document CHEMBL5356968, “Miconazole-like Scaffold is a Promising Lead for Naegleria fowleri-Specific CYP51 Inhibitors” (J Med Chem, 2023)
pEC50: −log10 of the molar value.

Columns and labels:
Naegleria fowleri [1] = assay: Antiprotozoal activity against Naegleria fowleri European KUL assessed as inhibition of parasite growth at 10 uM incubated for 48 hrs by CellTiter-Glo luminescent cell viability assay relative to control; format: functional
Method in brief: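 Axenic N. fowleri KUL trophozoites from log-phase culture in Nelson's medium with 10% FBS at 37 °C. Primary screen run in duplicate at 10 μM, 2,500 amoebae/well in 384-well format. Plates incubated 48 h at 37 °C, then viability read by CellTiter-Glo luminescence. BSL-2 handling.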

[2] = Drug concentration in C57BL/6 mouse plasma at 40 mg/kg, ip measured after 1 hrs by HPLC-ESI-MS/MS analysis; format: ADME, organism-based
[3] = Drug concentration in C57BL/6 mouse brain at 40 mg/kg, ip measured after 1 hrs by HPLC-ESI-MS/MS analysis; format: ADME, organism-based; conditions: read-out: Drug uptake
Naegleria fowleri [4] = assay: Antiprotozoal activity against Naegleria fowleri European KUL assessed as inhibition of parasite growth incubated for 48 hrs by CellTiter-Glo luminescent cell viability assay; format: functional, organism-based
Naegleria fowleri [5] = assay: Antiprotozoal activity against Naegleria fowleri; format: functional, organism-based
Method in brief: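 N. fowleri European KUL trophozoites, axenic in Nelson's medium + 10% FBS at 37 °C, harvested in log phase. Single-point screen at 10 μM in duplicate (2,500 amoebae/well). Dose–response in triplicate, serial dilution 50 to 0.39 μM (10,000 amoebae/well). 48 h at 37 °C; viability by CellTiter-Glo luminescence.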

O=C(OC(Cn1ccnc1)c1ccccc1)c1cccc(C(F)(F)F)c1 (stereo not given)
inhibition at 10 µM (Naegleria fowleri [1]): ≥ 50%

COc1ccc(CC(c2ccc(OC)cc2)n2ccnc2)cc1 (stereo not given)
inhibition at 10 µM (Naegleria fowleri [1]): ≥ 50%

COc1ccc(C(Cc2ccc(Cl)cc2)n2ccnc2)cc1 (stereo not given)
inhibition at 10 µM (Naegleria fowleri [1]): ≥ 50%

Clc1ccc(-n2ccc(C(c3ccccc3)n3ccnc3)c2)cc1 (stereo not given)
inhibition at 10 µM (Naegleria fowleri [1]): ≥ 50%

O=C(Nc1ccc(N2CCN(c3ccc(Cl)cc3)CC2)cc1)OC(Cn1ccnc1)c1ccc(F)cc1 (stereo not given)
inhibition at 10 µM (Naegleria fowleri [1]): ≥ 50%

Clc1ccc(C(c2ccn(-c3ccc(Cl)cc3)c2)n2ccnc2)cc1 (stereo not given)
inhibition at 10 µM (Naegleria fowleri [1]): ≥ 50%

Fc1ccc([C@@H](Cn2ccnc2)OCc2cc(Cl)cc(Cl)c2)cc1
concentration at 1 h [2]: 656 ng/mL
concentration at 1 h [3]: 232 ng/g

FC(F)(F)c1cccc(CO[C@H](Cn2ccnc2)c2ccc(Cl)cc2Cl)c1
concentration at 1 h [2]: 37 ng/mL

CC(C)c1cccc(NC(=O)OC(Cn2ccnc2)c2ccccc2)c1 (stereo not given)
inhibition at 10 µM (Naegleria fowleri [1]): ≥ 50%

COc1ccc(C(Cc2ccc(-n3cccc3)cc2)n2ccnc2)cc1 (stereo not given)
inhibition at 10 µM (Naegleria fowleri [1]): ≥ 50%

O=C(OC(Cn1ccnc1)c1ccc(F)cc1)c1cccc(C(F)(F)F)c1 (racemic)
inhibition at 10 µM (Naegleria fowleri [1]): ≥ 50%

OC(Cn1cncn1)(Cn1cncn1)c1ccc(F)cc1F [FLUCONAZOLE]
pEC50 (Naegleria fowleri [4]): 4.86

CCC(C)n1ncn(-c2ccc(N3CCN(c4ccc(OCC5COC(Cn6cncn6)(c6ccc(Cl)cc6Cl)O5)cc4)CC3)cc2)c1=O (stereo not given) [ITRACONAZOLE]
pEC50 (Naegleria fowleri [5]): ≥ 5.00

CC[C@@H]([C@H](C)O)n1ncn(-c2ccc(N3CCN(c4ccc(OC[C@@H]5CO[C@@](Cn6cncn6)(c6ccc(F)cc6F)C5)cc4)CC3)cc2)c1=O [POSACONAZOLE]
pEC50 (Naegleria fowleri [5]): ≥ 5.00
